Assays:
Liver microsome = test: Drug metabolism in human liver microsomes assessed as T-5224 hydroxyl O-glucuronide formation per mg protein after 10 to 60 mins by HPLC method; type: ADME
Method in brief: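 Pooled liver (0.5 mg protein/mL) or intestinal (0.25 mg protein/mL) microsomes in 50 mM Tris-HCl pH 7.5, 8 mM MgCl2, alamethicin, 2% DMSO. T-5224 at 1–50 μM, 5 min preincubation at 37°C, started with 2 mM UDPGA. Incubated 10 min, or 20 min for intestinal microsomes at 1–5 μM. Acetonitrile stop, glucuronides by HPLC at 290 nm. Triplicates fitted to a substrate-inhibition model.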

[1] = Drug metabolism in pooled human intestinal microsomes assessed as T-5224 hydroxyl O-glucuronide formation at 10 uM after 10 mins by HPLC method; type: ADME, Intestine, Microsome
Method in brief: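 T-5224 at 10 μM incubated for 10 min at 37°C with UDPGA (2 mM) in pooled liver (0.5 mg protein/mL) or intestinal (0.25 mg protein/mL) microsomes. Buffer was 50 mM Tris-HCl pH 7.5 with 8 mM MgCl2 and alamethicin, after 5 min preincubation. Stopped with acetonitrile; glucuronides quantified by HPLC at 290 nm.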

O=C(O)CCc1cc(C(=O)c2ccc(OC3CCCC3)cc2O)ccc1OCc1ccc2c(O)noc2c1
Vmax (Liver microsome): 305 pmol/min
Drug metabolism [1]: metabolite_detected

From ChEMBL document CHEMBL3526015, “Metabolism of the c-Fos/activator protein-1 inhibitor T-5224 by multiple human UDP-glucuronosyltransferase isoforms” (Drug Metab Dispos, 2011)
